The source made the active and inactive calls. The calls are words filed in the database; no cut-off is given here.
What was measured:
[1] = biological target: T1, Epidermal growth factor receptor (Homo sapiens, UniProt P00533, L858R/T790M); test: Inhibition of EGFR L858R/T790M mutant after 1.5 hr by FRET assay; type: protein assay
[2] = biological target: T2, Epidermal growth factor receptor (Homo sapiens, UniProt P00533, T790M); test: Inhibition of EGFR T790M mutant after 1.5 hr by FRET assay; type: protein assay
[3] = biological target: T3, Epidermal growth factor receptor (Homo sapiens, UniProt P00533); test: Inhibition of EGFR after 1.5 hr by FRET assay
[4] = Antiproliferative activity against human HL7702 cells expressing wilt type EGFR after 72 hrs by MTS assay; settings: L02, 72 h
[5] = biological target: T4, Epidermal growth factor receptor (Homo sapiens, UniProt P00533, L858R); test: Inhibition of EGFR L858R mutant after 1.5 hr by FRET assay; type: protein assay
[6] = test system: A549; test: Antiproliferative activity against human A549 cells expressing wild type EGFR coexpressing k-Ras mutant after 72 hrs by MTS assay; settings: A549, 72 h
[7] = test system: A-431; test: Antiproliferative activity against human A431 cells overexpressing EGFR after 72 hrs by MTS assay; settings: A-431, 72 h
[8] = biological target: T5, Epidermal growth factor receptor (Homo sapiens, UniProt P00533, L861Q); test: Inhibition of EGFR L861Q mutant after 1.5 hr by FRET assay; type: protein assay
[9] = test system: NCI-H1975; test: cells; settings: Homo sapiens, NCI-H1975, 72 h
[10] = cells; settings: Homo sapiens, HCC827, 72 h
[11] = biological target: T3, Epidermal growth factor receptor; test: Binding affinity to EGFR
[12] = biological target: T5, Epidermal growth factor receptor; test: Binding affinity to EGFR L861Q mutant
[13] = biological target: T2, Epidermal growth factor receptor; test: Binding affinity to EGFR T790M mutant
[14] = biological target: T1, Epidermal growth factor receptor; test: Binding affinity to EGFR L858R/T790M mutant
[15] = biological target: T4, Epidermal growth factor receptor; test: Binding affinity to EGFR L858R mutant
[16] = test system: NCI-H1975; test: Induction of apoptosis in human NCI-H1975 cells harboring EGFR L858R/T790M mutant after 48 hrs by flow cytometry assay
[17] = test system: HCC827; test: Induction of Cell cycle arrest in human HCC827 cells harboring EGFR del E746-A750 mutant assessed as G1 phase cells after 24 hrs by flow cytometry assay; type: functional, cell-based
How it was run: (§1)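 Cells in six-well plates serum-starved 24 h to synchronize in G0−G1, then treated at indicated concentrations for 24 h. Lightly trypsinized and cell-cycle distribution analysed by flow cytometry.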

[18] = biological target: Mitogen-activated protein kinase kinase kinase 15 (Homo sapiens) (UniProt Q6ZN16); test: Binding affinity to MAP3K15
How it was run: (§2)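 Ambit KINOMEscan binding assay. Binding for 1 h at r.t. Unbound kinase captured on immobilized affinity ligand and quantified by qPCR.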

[19] = test system: NCI-H1975; test: Induction of Cell cycle arrest in human NCI-H1975 cells harboring EGFR L858R/T790M mutant assessed as G1 phase cells after 24 hrs by flow cytometry assay; type: functional, cell-based; how it was run: as §1
[20] = test system: Mast/stem cell growth factor receptor Kit (Homo sapiens), P10721 [V559D]; test: Binding affinity to KIT V559D mutant; how it was run: as §2
[21] = biological target: Cytoplasmic tyrosine-protein kinase BMX (Homo sapiens) (UniProt P51813); test: Binding affinity to BMX; how it was run: as §2
[22] = Cytotoxicity against human HLF1 cells after 72 hrs by MTS assay; type: cell-based; settings: hlf1, 72 h
How it was run: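 MTS proliferation read-out at 490 nm after 72 h exposure, cell number set to give absorbance 1.3−2.2. Six concentrations, 0.1 nM to 10 μM, at least six parallels each, repeated at least four times. IC50 from nonlinear sigmoidal dose−response fit.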

[23] = biological target: Tyrosine-protein kinase JAK3 (Homo sapiens) (UniProt P52333); test: Binding affinity to JAK3; how it was run: as §2
[24] = biological target: Tyrosine-protein kinase Lck (Homo sapiens) (UniProt P06239); test: Binding affinity to LCK; how it was run: as §2
[25] = biological target: Activated CDC42 kinase 1 (Homo sapiens) (UniProt Q07912); test: Binding affinity to TNK2; how it was run: as §2
[26] = test system: HCC827; test: Induction of apoptosis in human HCC827 cells harboring EGFR del E746-A750 mutant after 48 hrs by flow cytometry assay
[27] = biological target: Tyrosine-protein kinase Tec (Homo sapiens) (UniProt P42680); test: Binding affinity to TEC; how it was run: as §2
[28] = test system: NCI-H1975; test: Antiproliferative activity against human NCI-H1975 cells harboring EGFR L858R/T790M mutant assessed as inhibition of colony formation after 9 days by crystal violet staining; type: functional, cell-based
How it was run: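 H1975 cells seeded at 500 cells per 6-cm dish and grown 24 h, then treated at 0.1 to 10 nM. Medium with compound replaced every 3 days. After 9 days, fixed with 4% formaldehyde and stained with 0.2% crystal violet.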

[29] = biological target: Platelet-derived growth factor receptor beta (Homo sapiens) (UniProt P09619); test: Binding affinity to PDGFRbeta; how it was run: as §2

T1 sequence (P00533 25-1210 T790M/L858R limits assumed): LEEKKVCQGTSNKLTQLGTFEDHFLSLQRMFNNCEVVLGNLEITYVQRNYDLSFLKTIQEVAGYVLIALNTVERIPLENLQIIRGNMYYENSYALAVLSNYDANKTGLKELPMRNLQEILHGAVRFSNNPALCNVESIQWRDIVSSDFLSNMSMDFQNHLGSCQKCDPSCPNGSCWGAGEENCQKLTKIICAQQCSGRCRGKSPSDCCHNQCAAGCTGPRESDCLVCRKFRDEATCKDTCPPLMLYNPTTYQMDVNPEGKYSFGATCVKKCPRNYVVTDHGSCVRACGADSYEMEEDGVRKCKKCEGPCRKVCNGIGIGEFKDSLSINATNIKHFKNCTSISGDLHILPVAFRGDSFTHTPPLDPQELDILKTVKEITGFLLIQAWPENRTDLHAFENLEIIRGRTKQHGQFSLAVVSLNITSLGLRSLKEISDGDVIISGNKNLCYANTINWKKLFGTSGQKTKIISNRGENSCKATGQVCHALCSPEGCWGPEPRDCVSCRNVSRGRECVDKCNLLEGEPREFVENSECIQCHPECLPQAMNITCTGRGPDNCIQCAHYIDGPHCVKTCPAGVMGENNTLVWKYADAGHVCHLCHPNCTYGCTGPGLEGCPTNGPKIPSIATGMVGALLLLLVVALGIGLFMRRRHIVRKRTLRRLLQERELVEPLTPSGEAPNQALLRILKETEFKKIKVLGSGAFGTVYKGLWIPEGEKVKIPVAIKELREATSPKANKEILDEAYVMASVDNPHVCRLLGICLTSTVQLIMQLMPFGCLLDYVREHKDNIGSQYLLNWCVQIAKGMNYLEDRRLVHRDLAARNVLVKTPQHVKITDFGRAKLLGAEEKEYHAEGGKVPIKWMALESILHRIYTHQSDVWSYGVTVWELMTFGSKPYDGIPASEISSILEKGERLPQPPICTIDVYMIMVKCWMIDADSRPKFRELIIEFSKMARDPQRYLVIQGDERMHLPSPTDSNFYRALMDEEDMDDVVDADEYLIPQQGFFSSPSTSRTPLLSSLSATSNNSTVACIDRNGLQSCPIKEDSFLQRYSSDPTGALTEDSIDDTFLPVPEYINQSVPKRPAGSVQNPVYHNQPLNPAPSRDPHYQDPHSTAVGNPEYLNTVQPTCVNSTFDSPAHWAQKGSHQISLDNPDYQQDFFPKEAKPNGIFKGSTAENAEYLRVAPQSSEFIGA
T5 sequence (P00533 25-1210 L861Q limits assumed): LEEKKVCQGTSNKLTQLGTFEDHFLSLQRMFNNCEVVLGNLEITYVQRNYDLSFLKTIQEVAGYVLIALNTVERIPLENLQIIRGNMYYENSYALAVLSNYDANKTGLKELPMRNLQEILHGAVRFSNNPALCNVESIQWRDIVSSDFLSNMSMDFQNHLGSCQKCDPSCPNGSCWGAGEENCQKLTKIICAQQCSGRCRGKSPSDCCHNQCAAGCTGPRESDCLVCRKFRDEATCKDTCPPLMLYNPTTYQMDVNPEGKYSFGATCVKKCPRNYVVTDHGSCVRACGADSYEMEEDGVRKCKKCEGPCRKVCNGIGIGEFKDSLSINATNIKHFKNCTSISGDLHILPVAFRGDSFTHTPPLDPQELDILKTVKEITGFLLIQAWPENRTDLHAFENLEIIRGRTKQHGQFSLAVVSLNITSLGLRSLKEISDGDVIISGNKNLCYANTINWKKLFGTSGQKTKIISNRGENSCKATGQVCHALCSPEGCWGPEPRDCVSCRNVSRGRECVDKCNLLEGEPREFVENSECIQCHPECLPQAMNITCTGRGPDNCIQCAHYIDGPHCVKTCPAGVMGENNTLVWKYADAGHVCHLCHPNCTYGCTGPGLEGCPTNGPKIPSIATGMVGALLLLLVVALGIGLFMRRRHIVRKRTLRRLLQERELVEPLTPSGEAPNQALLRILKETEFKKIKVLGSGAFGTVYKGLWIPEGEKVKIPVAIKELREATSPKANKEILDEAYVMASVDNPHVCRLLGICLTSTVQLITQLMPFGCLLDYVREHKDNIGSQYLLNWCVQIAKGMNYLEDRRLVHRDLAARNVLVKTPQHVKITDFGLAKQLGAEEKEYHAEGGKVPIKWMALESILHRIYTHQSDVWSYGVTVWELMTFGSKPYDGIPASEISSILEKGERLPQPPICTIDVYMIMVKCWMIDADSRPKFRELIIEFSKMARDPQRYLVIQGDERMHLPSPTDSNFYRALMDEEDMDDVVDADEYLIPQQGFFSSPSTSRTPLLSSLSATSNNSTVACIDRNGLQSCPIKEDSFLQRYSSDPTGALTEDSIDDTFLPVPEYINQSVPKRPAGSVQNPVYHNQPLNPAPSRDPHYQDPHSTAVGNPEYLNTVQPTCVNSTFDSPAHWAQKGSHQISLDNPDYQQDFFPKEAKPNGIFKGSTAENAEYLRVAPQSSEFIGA
T3 sequence (P00533 whole entry): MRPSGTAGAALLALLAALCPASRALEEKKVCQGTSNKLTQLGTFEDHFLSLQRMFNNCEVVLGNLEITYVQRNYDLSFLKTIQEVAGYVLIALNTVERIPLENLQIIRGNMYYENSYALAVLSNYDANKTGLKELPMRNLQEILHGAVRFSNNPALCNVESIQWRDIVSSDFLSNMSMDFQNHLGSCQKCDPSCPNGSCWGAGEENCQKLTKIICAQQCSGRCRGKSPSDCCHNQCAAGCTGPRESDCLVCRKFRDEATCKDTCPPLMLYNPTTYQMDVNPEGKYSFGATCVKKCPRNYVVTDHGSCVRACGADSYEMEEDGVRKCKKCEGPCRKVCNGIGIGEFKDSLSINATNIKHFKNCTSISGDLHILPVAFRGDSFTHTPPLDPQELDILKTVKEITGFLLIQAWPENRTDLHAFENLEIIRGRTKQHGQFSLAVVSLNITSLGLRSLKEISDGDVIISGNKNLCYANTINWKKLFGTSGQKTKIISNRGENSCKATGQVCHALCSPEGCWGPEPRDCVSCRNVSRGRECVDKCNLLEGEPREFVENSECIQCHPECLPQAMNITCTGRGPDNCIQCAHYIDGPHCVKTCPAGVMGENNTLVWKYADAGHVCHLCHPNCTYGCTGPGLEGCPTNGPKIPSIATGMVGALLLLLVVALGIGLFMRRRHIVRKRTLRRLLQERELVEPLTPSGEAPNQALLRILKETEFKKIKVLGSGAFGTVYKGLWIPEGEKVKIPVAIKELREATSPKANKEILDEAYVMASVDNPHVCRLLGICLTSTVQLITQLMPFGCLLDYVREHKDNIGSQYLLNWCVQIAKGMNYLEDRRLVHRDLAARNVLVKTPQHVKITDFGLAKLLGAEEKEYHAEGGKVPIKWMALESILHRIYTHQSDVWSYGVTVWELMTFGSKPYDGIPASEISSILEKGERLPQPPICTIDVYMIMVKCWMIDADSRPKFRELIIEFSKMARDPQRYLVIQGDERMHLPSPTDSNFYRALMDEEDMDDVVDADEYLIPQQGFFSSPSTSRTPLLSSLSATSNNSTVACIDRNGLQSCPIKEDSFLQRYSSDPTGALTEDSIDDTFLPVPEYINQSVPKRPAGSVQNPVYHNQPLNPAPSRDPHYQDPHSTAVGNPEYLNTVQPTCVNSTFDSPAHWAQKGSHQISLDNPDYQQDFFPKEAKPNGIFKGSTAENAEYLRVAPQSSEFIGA
T4 sequence (P00533 25-1210 L858R limits assumed): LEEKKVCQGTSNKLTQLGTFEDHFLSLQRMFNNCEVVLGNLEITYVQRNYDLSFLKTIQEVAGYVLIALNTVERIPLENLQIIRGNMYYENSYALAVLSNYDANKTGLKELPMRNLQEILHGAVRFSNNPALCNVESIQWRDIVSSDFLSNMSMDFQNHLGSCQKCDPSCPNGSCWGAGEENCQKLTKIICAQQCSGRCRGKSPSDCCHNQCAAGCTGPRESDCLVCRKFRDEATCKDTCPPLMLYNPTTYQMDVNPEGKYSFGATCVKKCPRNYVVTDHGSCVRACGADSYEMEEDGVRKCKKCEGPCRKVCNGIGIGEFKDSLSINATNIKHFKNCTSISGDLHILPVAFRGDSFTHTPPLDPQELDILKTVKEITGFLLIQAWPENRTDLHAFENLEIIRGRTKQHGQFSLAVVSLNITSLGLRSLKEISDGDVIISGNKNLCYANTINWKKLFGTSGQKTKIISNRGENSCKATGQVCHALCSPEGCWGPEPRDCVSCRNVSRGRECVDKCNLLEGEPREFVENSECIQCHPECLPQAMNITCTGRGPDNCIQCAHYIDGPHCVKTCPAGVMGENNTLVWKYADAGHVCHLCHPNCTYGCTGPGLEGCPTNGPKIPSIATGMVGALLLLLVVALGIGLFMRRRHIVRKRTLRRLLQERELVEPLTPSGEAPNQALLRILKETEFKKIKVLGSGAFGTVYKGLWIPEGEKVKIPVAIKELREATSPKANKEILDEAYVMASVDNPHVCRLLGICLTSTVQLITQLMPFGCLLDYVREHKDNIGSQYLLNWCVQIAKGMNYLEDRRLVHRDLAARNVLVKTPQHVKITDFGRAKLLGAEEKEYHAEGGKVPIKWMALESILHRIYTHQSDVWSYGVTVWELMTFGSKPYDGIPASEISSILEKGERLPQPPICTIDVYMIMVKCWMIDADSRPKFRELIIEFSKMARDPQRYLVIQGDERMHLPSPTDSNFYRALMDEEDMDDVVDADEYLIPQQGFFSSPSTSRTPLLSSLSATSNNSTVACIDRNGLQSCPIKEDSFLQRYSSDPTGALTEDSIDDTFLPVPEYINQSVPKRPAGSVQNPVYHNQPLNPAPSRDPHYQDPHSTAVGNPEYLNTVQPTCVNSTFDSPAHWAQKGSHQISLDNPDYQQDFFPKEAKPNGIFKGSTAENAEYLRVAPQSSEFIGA

IC50 [1] [nM] | IC50 [2] [nM] | IC50 [3] [nM] | IC50 [5] [nM] | IC50 [6] [nM] | IC50 [7] [nM] | IC50 [8] [nM] | IC50 [9] [nM] | IC50 [10] [nM] | SMILES | IC50 [4] [nM] | also measured
4.18 | 9.37 | 1.95 | 1.21 | 11900 | 990 | 1.31 | 200 | 31 | C=CC(=O)Nc1cccc(N2C(=O)N(C)Cc3cnc(Nc4ccc(N5CCN(C)CC5)cc4C)nc32)c1 | > 10000 | 
36.4 | 95.7 | 29.5 | 10.4 | 12000 | 5060 | 15.4 | 610 | 170 | C=CC(=O)Nc1cccc(N2C(=O)N(C)Cc3cnc(Nc4ccc(N5CCCCC5)cc4OC)nc32)c1 | > 10000 | 
> 1000 | > 1000 | 929 | > 1000 | > 20000 | > 10000 | 837 | 20100 | 6920 | C=CC(=O)Nc1cccc(N2C(=O)N(C)Cc3cnc(NC)nc32)c1 | > 10000 | 
4.42 |  | 0.38 | 0.45 | 8420 | 820 | 0.46 | 58 | 4 | C=CC(=O)Nc1cccc(N2C(=O)N(C(C)C)Cc3cnc(Nc4ccc(N5CCN(C)CC5)cc4OC)nc32)c1 | > 10000 | 
1.19 | 1.66 | 0.43 | 0.53 | 11400 | 550 | 0.56 | 45 | 14 | C=CC(=O)Nc1cccc(N2C(=O)N(C)Cc3cnc(Nc4ccc(N5CCN(C)CC5)cc4)nc32)c1 | 7560 | 
5.17 | 11 | 1.47 | 2.11 | > 20000 | 2150 | 2.75 | 720 | 73 | C=CC(=O)Nc1cccc(N2C(=O)N(C)Cc3cnc(Nc4ccc(N5CCCN(C)CC5)cc4OC)nc32)c1 | > 10000 | 
> 1000 | > 1000 | > 1000 | > 1000 | > 30000 | > 10000 | > 1000 | > 20000 |  | CCC(=O)Nc1cccc(N2C(=O)N(C)Cc3cnc(Nc4ccc(N5CCN(C)CC5)cc4OC)nc32)c1 | > 10000 | Kd [11]: 1400 nM; Kd [12]: 1100 nM; Kd [13]: 560 nM; Kd [14]: 850 nM; Kd [15]: 1600 nM
 |  |  |  | 5310 | 1390 |  | 48 | 7 | C=CC(=O)Nc1cccc(Oc2nc(Nc3ccc(N4CCN(C)CC4)cc3OC)ncc2Cl)c1 | 2730 | 
6.31 | 2.43 | 1.67 | 2.42 | 2470 |  | 2.56 |  |  | C=CC(=O)Nc1cccc(N2C(=O)N(c3ccc(OCc4ccccc4)cc3)Cc3cnc(Nc4ccc(N5CCN(C)CC5)cc4OC)nc32)c1 | 2790 | 
3.57 | 2.03 | 1.52 | 1.66 | 1770 |  | 2.31 |  |  | C=CC(=O)Nc1cccc(N2C(=O)N(c3ccc(Oc4ccccc4)cc3)Cc3cnc(Nc4ccc(N5CCN(C)CC5)cc4OC)nc32)c1 | > 10000 | 
5.2 | 9.52 | 3.52 | 2.41 | 14500 | 1390 | 2.83 | 530 | 150 | C=CC(=O)Nc1cccc(N2C(=O)N(C)Cc3cnc(Nc4ccc(N5CCC(N(C)C)CC5)cc4OC)nc32)c1 | > 10000 | 
> 1000 | > 1000 | > 1000 | > 1000 | 11200 | > 10000 | > 1000 | > 20000 | 4890 | COc1cc(N2CCN(C)CC2)ccc1Nc1ncc2c(n1)N(c1cccc(N)c1)C(=O)N(C)C2 | > 10000 | 
> 1000 | > 1000 | > 1000 | > 1000 | 11100 | > 10000 | > 1000 | 8460 | 5010 | C=CC(=O)Nc1cccc(N2C(=O)N(C)Cc3cnc(Nc4ccc(N5CCN(C)CC5)cc4F)nc32)c1 | 7180 | 
28.9 | 60.3 | 16.4 | 10.3 | 10500 | > 10000 | 12.7 | 150 | 130 | C=CC(=O)Nc1cccc(N2C(=O)N(C)Cc3cnc(Nc4ccc(N5CCOCC5)cc4OC)nc32)c1 | > 10000 | 
4.64 | 5.24 | 1.41 | 1.67 | 2270 |  | 3.43 |  |  | C=CC(=O)Nc1cccc(N2C(=O)N(c3ccc(-c4ccccc4)cc3)Cc3cnc(Nc4ccc(N5CCN(C)CC5)cc4OC)nc32)c1 | 3690 | 
 |  |  |  |  |  |  |  | 1 | C=CC(=O)Nc1cc2c(Nc3ccc(F)c(Cl)c3)ncnc2cc1OCCCN1CCOCC1 [CANERTINIB] |  | 
3.14 | 6.56 | 1.16 | 1.08 | 15900 | 750 | 1.21 | 47 | 18 | C=CC(=O)Nc1cccc(N2C(=O)N(C)Cc3cnc(Nc4ccc(N5CCN(C)CC5)cc4OC)nc32)c1 | > 10000 | 
7.1 | 12.7 | 4.41 | 2.68 | 10400 | 1080 | 3.02 | 103 | 14 | C=CC(=O)Nc1cccc(N2C(=O)N(C)Cc3cnc(Nc4ccc(N5CCN(C)CC5)cc4OCC)nc32)c1 | > 10000 | 
11.5 | 24.9 | 4.99 | 4.95 | > 20000 | 5620 | 6.22 | 540 | 740 | C=CC(=O)Nc1cccc(N2C(=O)N(C)Cc3cnc(Nc4ccc(N(C)C)cc4OC)nc32)c1 | > 10000 | 
36.3 | 39.9 | 8.81 | 13.7 | 11700 | 2110 | 13.5 | 230 | 27 | C=CC(=O)Nc1cccc(N2C(=O)N(C)Cc3cnc(Nc4ccc(N5CCN(C)CC5)cc4OC(C)C)nc32)c1 | > 10000 | 
0.98 | 0.51 | 0.3 | 0.46 | 2800 |  | 0.93 |  |  | C=CC(=O)Nc1cccc(N2C(=O)N(c3ccccc3)Cc3cnc(Nc4ccc(N5CCN(C)CC5)cc4OC)nc32)c1 | 4020 | Activity [16]: Active; Activity [17]: Active; Activity [18]: Active; Activity [19]: Active; Activity [20]: Active; Activity [21]: Active; Activity [22]: Non-toxic; Activity [23]: Active; Activity [24]: Active; Activity [25]: Active; Activity [26]: Active; Activity [27]: Active; inhibition [28]: Dose-dependent effect; Activity [29]: Active
28.3 | 45.7 | 6.95 | 10.9 | 18000 | 6900 | 12.1 | 170 | 44 | C=CC(=O)Nc1cccc(N2C(=O)N(C)Cc3cnc(Nc4ccccc4)nc32)c1 | > 10000 | 

Reference: ChEMBL document CHEMBL2029259, “Design, synthesis, and biological evaluation of novel conformationally constrained inhibitors targeting epidermal growth factor receptor threonine⁷⁹⁰ → methionine⁷⁹⁰ mutant” (J Med Chem, 2012)
